ChEMBL document CHEMBL3244382, “Structural requirements for antileukemic activity among the naturally occurring and semisynthetic maytansinoids” (J Med Chem, 1978)
≈ marks a conversion by molar mass, not a printed value. Calls of active or inactive are those of the source.

Key:
P388 [1] = test: Antitumor activity against mouse P388 cells allografted in PS mouse assessed as median survival time at 50 ug/kg relative to control; type: functional
How it was run: (§1)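 P388 leukemia (PS) in mice, six mice started per dose group. Read-out is T/C: median survival time of the treated group divided by that of the untreated control group, expressed as a percent. The NIH protocol counts a compound as active when T/C > 125%.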

Mus musculus [2] = test: Toxicity in PS mouse allografted with mouse P388 cells assessed as change in body weight at 0.1 ug/kg relative to control; type: organism-based; conditions: in vivo, 0.0001 mg/kg
How it was run: (§2)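 PS (P388 leukemia) mice, six per dose group. Toxicity read as the difference in grams between the weights of treated and control animals.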

Tubulin (Homo sapiens) = Tubulin (Homo sapiens) (UniProt P68371+Q9H4B7+P0DPH7+P68366+Q13509+Q71U36+P04350+Q3ZCM7+P07437+P68363+Q9BQE3+Q6PEY2+Q13885+Q9BVA1+Q9BUF5); test: Inhibition of brain tubulin polymerization (unknown origin) at 37 degC by spectrophotometry
Mus musculus [3] = test: Toxicity in PS mouse allografted with mouse P388 cells assessed as change in body weight at 0.2 ug/kg relative to control; type: organism-based; conditions: in vivo, 0.0002 mg/kg; how it was run: as §2
Mus musculus [4] = test: Toxicity in PS mouse allografted with mouse P388 cells assessed as survival at 3.1 ug/kg after 4 days; type: organism-based; conditions: in vivo, 0.0031 mg/kg, 96 h
How it was run: (§3)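 PS (P388) leukemic mice, six started per dose group. Toxicity scored as survivors on the toxicity day over the number of mice started. The toxicity day is normally 4 days after the first injection.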

Mus musculus [5] = test: Toxicity in PS mouse allografted with mouse P388 cells assessed as survival at 25 ug/kg after 4 days; type: organism-based; conditions: in vivo, 0.025 mg/kg, 96 h; how it was run: as §3
Mus musculus [6] = test: Toxicity in PS mouse allografted with mouse P388 cells assessed as survival at 0.8 ug/kg after 4 days; type: organism-based; conditions: in vivo, 0.0008 mg/kg, 96 h; how it was run: as §3
Mus musculus [7] = test: Toxicity in PS mouse allografted with mouse P388 cells assessed as survival at 50 ug/kg after 4 days; type: organism-based; conditions: in vivo, 0.05 mg/kg, 96 h; how it was run: as §3
Mus musculus [8] = test: Toxicity in PS mouse allografted with mouse P388 cells assessed as survival at 0.1 ug/kg after 4 days; type: organism-based; conditions: in vivo, 0.0001 mg/kg, 96 h; how it was run: as §3
Mus musculus [9] = test: Toxicity in PS mouse allografted with mouse P388 cells assessed as change in body weight at 25 ug/kg relative to control; type: organism-based; conditions: in vivo, 0.025 mg/kg
How it was run: (§4)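 P388 (PS) leukemia in mice, 6 mice per dose group. Weight change is the difference in grams between treated and control animals. Survivors are recorded on toxicity day, normally 4 days after the first injection.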

Mus musculus [10] = test: Toxicity in PS mouse allografted with mouse P388 cells assessed as survival at 0.2 ug/kg after 4 days; type: organism-based; conditions: in vivo, 0.0002 mg/kg, 96 h; how it was run: as §3
Mus musculus [11] = test: Toxicity in PS mouse allografted with mouse P388 cells assessed as survival at 6.2 ug/kg after 4 days; type: organism-based; conditions: in vivo, 0.0062 mg/kg, 96 h; how it was run: as §3
P388 [12] = test: Antitumor activity against mouse P388 cells allografted in PS mouse assessed as median survival time at 25 ug/kg relative to control; type: functional; how it was run: as §1
P388 [13] = test: Antitumor activity against mouse P388 cells allografted in PS mouse assessed as median survival time at 0.4 ug/kg relative to control; type: functional; how it was run: as §1
P388 [14] = test: Antitumor activity against mouse P388 cells allografted in PS mouse assessed as median survival time at 1.6 ug/kg relative to control; type: functional; how it was run: as §1
Mus musculus [15] = test: Toxicity in PS mouse allografted with mouse P388 cells assessed as change in body weight at 50 ug/kg relative to control; type: organism-based; conditions: in vivo, 0.05 mg/kg; how it was run: as §4
P388 [16] = test: Antitumor activity against mouse P388 cells allografted in PS mouse assessed as median survival time at 6.2 ug/kg relative to control; type: functional; how it was run: as §1
Mus musculus [17] = test: Toxicity in PS mouse allografted with mouse P388 cells assessed as change in body weight at 12.5 ug/kg relative to control; type: organism-based; conditions: in vivo, 0.0125 mg/kg; how it was run: as §4
P388 [18] = test: Antitumor activity against mouse P388 cells allografted in PS mouse assessed as median survival time at 0.1 ug/kg relative to control; type: functional; how it was run: as §1
Mus musculus [19] = test: Toxicity in PS mouse allografted with mouse P388 cells assessed as survival at 1.6 ug/kg after 4 days; type: organism-based; conditions: in vivo, 0.0016 mg/kg, 96 h; how it was run: as §3
Mus musculus [20] = test: Toxicity in PS mouse allografted with mouse P388 cells assessed as change in body weight at 0.4 ug/kg relative to control; type: organism-based; conditions: in vivo, 0.0004 mg/kg; how it was run: as §2
Mus musculus [21] = test: Toxicity in PS mouse allografted with mouse P388 cells assessed as change in body weight at 6.2 ug/kg relative to control; type: organism-based; conditions: in vivo, 0.0062 mg/kg; how it was run: as §4
P388 [22] = test: Antitumor activity against mouse P388 cells allografted in PS mouse assessed as median survival time at 0.2 ug/kg relative to control; type: functional; how it was run: as §1
Mus musculus [23] = test: Toxicity in PS mouse allografted with mouse P388 cells assessed as survival at 0.4 ug/kg after 4 days; type: organism-based; conditions: in vivo, 0.0004 mg/kg, 96 h; how it was run: as §3
Paracentrotus lividus = test: Antimitotic activity against sea urchin eggs assessed as drug level causing inhibition of mitosis; type: functional; conditions: Egg
P388 [24] = test: Antitumor activity against mouse P388 cells allografted in PS mouse assessed as median survival time at 3.1 ug/kg relative to control; type: functional; how it was run: as §1
P388 [25] = test: Antitumor activity against mouse P388 cells allografted in PS mouse assessed as median survival time at 0.8 ug/kg relative to control; type: functional; how it was run: as §1
Mus musculus [26] = test: Toxicity in PS mouse allografted with mouse P388 cells assessed as change in body weight at 1.6 ug/kg relative to control; type: organism-based; conditions: in vivo, 0.0016 mg/kg; how it was run: as §4
Mus musculus [27] = test: Toxicity in PS mouse allografted with mouse P388 cells assessed as change in body weight at 3.1 ug/kg relative to control; type: organism-based; conditions: in vivo, 0.0031 mg/kg; how it was run: as §4
KB = test: Cytotoxicity against human KB cells; type: functional; conditions: read-out: ED50 (the source's name)
Mus musculus [28] = test: Toxicity in PS mouse allografted with mouse P388 cells assessed as change in body weight at 0.8 ug/kg relative to control; type: organism-based; conditions: in vivo, 0.0008 mg/kg; how it was run: as §2
P388 [29] = test: Antitumor activity against mouse P388 cells allografted in PS mouse assessed as median survival time at 12.5 ug/kg relative to control; type: functional; how it was run: as §1
Mus musculus [30] = test: Toxicity in PS mouse allografted with mouse P388 cells assessed as survival at 12.5 ug/kg after 4 days; type: organism-based; conditions: in vivo, 0.0125 mg/kg, 96 h; how it was run: as §3

With `COc1cc2cc(c1Cl)N(C)C(=O)C[C@H](OC(=O)[C@H](C)N(C)C(=O)C(C)C)[C@]1(C)O[C@H]1[C@H](C)[C@@H]1C[C@@](O)(NC(=O)O1)[C@H](OC)/C=C/C=C(\C)C2` the T/C (P388 [1]) was <80%, the Activity (Mus musculus [2]) was 0.3 g and the inhibition (Tubulin (Homo sapiens)) was “Active”. The Activity (Mus musculus [3]) was 0.1 g, the Activity (Mus musculus [4]) was “Non-toxic” and the Activity (Mus musculus [5]) was “Non-toxic”. For the same molecule, the Activity (Mus musculus [6]) was “Non-toxic”, the Activity (Mus musculus [7]) was “Toxic” and the Activity (Mus musculus [8]) was “Non-toxic”. The Activity (Mus musculus [9]) was 0.1 g, the Activity (Mus musculus [10]) was “Non-toxic” and the Activity (Mus musculus [11]) was “Non-toxic”. The T/C (P388 [12]) was <80%, the T/C (P388 [13]) was 155% and the T/C (P388 [14]) was 155%. It also gave an Activity (Mus musculus [15]) of 0.1 g, a T/C (P388 [16]) of 155% and an Activity (Mus musculus [17]) of 0.1 g. The T/C (P388 [18]) was 125%, the Activity (Mus musculus [19]) was “Non-toxic” and the Activity (Mus musculus [20]) was 0.4 g. The Activity (Mus musculus [21]) was -1.3 g, the T/C (P388 [22]) was 165% and the Activity (Mus musculus [23]) was “Non-toxic”. For the same molecule, the Activity (Paracentrotus lividus) was 1 nM, the T/C (P388 [24]) was 145% and the T/C (P388 [25]) was 190%. The Activity (Mus musculus [26]) was 0 g, the Activity (Mus musculus [27]) was -0.9 g and the EC50 (KB) was 0.0036 ng/mL (≈ 0.005 nM). For the same molecule, the Activity (Mus musculus [28]) was 0.1 g, the T/C (P388 [29]) was 120% and the Activity (Mus musculus [30]) was “Non-toxic”.
In the case of `CCC(=O)N(C)[C@@H](C)C(=O)O[C@H]1CC(=O)N(C)c2cc(cc(OC)c2Cl)C/C(C)=C/C=C/[C@@H](OC)[C@@]2(O)C[C@H](OC(=O)N2)[C@@H](C)[C@@H]2O[C@@]12C`, the T/C (P388 [1]) is reported as <80%, the Activity (Mus musculus [2]) is reported as -1.1 g and the inhibition (Tubulin (Homo sapiens)) is reported as “Active”. For the same molecule, the Activity (Mus musculus [3]) was -1.1 g, the Activity (Mus musculus [4]) was “Non-toxic” and the Activity (Mus musculus [5]) was “Non-toxic”. For the same molecule, the Activity (Mus musculus [6]) was “Non-toxic”, the Activity (Mus musculus [7]) was “Toxic” and the Activity (Mus musculus [8]) was “Non-toxic”. For the same molecule, the Activity (Mus musculus [9]) was -2.2 g, the Activity (Mus musculus [10]) was “Non-toxic” and the Activity (Mus musculus [11]) was “Non-toxic”. For the same molecule, the T/C (P388 [12]) was <80%, the T/C (P388 [13]) was 137% and the T/C (P388 [14]) was 154%. For the same molecule, the Activity (Mus musculus [15]) was -1.2 g, the T/C (P388 [16]) was 125% and the Activity (Mus musculus [17]) was -1.3 g. The T/C (P388 [18]) was 137%, the Activity (Mus musculus [19]) was “Non-toxic” and the Activity (Mus musculus [20]) was -0.8 g. The Activity (Mus musculus [21]) was -2.1 g, the T/C (P388 [22]) was 120% and the Activity (Mus musculus [23]) was “Non-toxic”. For the same molecule, the Activity (Paracentrotus lividus) was 1 ×10⁻⁸ mol/L, the T/C (P388 [24]) was 150% and the T/C (P388 [25]) was 145%. For the same molecule, the Activity (Mus musculus [26]) was -1.2 g, the Activity (Mus musculus [27]) was -0.6 g and the Activity (Mus musculus [28]) was -1.1 g. For the same molecule, the T/C (P388 [29]) was 104% and the Activity (Mus musculus [30]) was “Non-toxic”.
